In ChEMBL document CHEMBL4325922, “Restoring Let-7 microRNA Biogenesis Using a Small-Molecule Inhibitor of the Protein-RNA Interaction” (ACS Med Chem Lett, 2018):
Each block holds one compound with its values, some of them ahead of it. Active and inactive are the calls of the source. No cut-off for these calls is given here.

Columns and labels:
[1] = target: T1, Protein lin-28 homolog A (Homo sapiens) (UniProt Q9H9Z2); experiment: Inhibition of Cy5-preE-let-7g binding to recombinant human N-terminal His6-tagged Lin28a expressed in Escherichia coli Rosetta2 (DE3) pLysS at 15 uM measured after 30 to 60 mins by electrophoretic mobility shift assay relative to control
T1 sequence (whole entry): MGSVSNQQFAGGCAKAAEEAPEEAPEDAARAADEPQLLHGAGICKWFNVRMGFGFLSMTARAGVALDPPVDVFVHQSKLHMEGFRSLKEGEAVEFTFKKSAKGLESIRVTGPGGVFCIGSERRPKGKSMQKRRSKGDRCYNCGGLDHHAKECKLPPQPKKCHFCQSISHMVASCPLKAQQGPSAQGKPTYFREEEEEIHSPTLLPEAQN

[2] = target: T2, Protein lin-28 homolog A/B (Homo sapiens) (UniProt Q6ZN17+Q9H9Z2); experiment: Inhibition of Lin28a/Lin28b in human JAR cells assessed as increase in mature let-7a level at 5 to 10 uM after 20 hrs by TRIzol dye based qRT-PCR analysis; type: cell-based
T2 sequence (Q6ZN17 whole entry, looked up, one chain of several): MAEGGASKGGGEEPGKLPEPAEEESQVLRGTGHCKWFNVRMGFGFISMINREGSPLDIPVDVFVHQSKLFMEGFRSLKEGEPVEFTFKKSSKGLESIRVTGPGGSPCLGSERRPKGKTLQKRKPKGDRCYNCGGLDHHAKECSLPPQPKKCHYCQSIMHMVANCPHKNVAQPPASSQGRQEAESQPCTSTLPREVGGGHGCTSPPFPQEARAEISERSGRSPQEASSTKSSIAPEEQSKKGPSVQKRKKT
Method in brief: (§1)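 JAR cells (express Lin28a and Lin28b) exposed to compound for 20 h; miRNA levels quantified with U6 snRNA as endogenous control; three or more biological replicates, standard deviation, paired two-tailed t test.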

[3] = target: T2, Protein lin-28 homolog A/B (Homo sapiens); experiment: Inhibition of Lin28a/Lin28b in human JAR cells assessed as increase in mature let-7g level at 5 to 10 uM after 20 hrs by TRIzol dye based qRT-PCR analysis; type: cell-based; method in brief: as §1
[4] = target: T2, Protein lin-28 homolog A/B (Homo sapiens); experiment: Inhibition of Lin28a/Lin28b in human JAR cells assessed as reduction in HMGA2 expression at 5 to 10 uM after 24 hrs by Western blot analysis; type: cell-based
Method in brief: (§2)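 Endogenous let-7 target proteins (HMGA2, IMP1, Ras, Lin28a) detected by Western blot in JAR or PA-1 cells after 24 h compound treatment.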

[5] = target: T2, Protein lin-28 homolog A/B (Homo sapiens); experiment: Inhibition of Lin28a/Lin28b in human JAR cells assessed as reduction in IMP1 expression at 5 to 10 uM after 24 hrs by Western blot analysis; type: cell-based; method in brief: as §2
[6] = target: T2, Protein lin-28 homolog A/B (Homo sapiens); experiment: Inhibition of Lin28a/Lin28b in human JAR cells assessed as reduction in Ras expression at 5 to 10 uM after 24 hrs by Western blot analysis; type: cell-based; method in brief: as §2
[7] = target: T2, Protein lin-28 homolog A/B (Homo sapiens); experiment: Inhibition of Lin28a/Lin28b in human JAR cells assessed as reduction in Lin28a expression at 5 to 10 uM after 24 hrs by Western blot analysis; type: cell-based; method in brief: as §2
[8] = target: T2, Protein lin-28 homolog A/B (Homo sapiens); experiment: Inhibition of Lin28a/Lin28b in human paclitaxel-resistant JAR cells assessed as potentiation of paclitaxel induced cytotoxicity at 40 uM pretreated for 30 hrs followed by paclitaxel addition and measured after 72 hrs by WTS assay
Method in brief: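 Paclitaxel-resistant JAR persister cells, enriched by cytotoxic paclitaxel exposure and regrowth without drug. Cells pretreated 30 h with compound, then given paclitaxel for 72 h without compound; WST viability used to derive the paclitaxel IC50.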

[9] = target: T2, Protein lin-28 homolog A/B (Homo sapiens); experiment: Inhibition of Lin28a/Lin28b in human paclitaxel-resistant JAR cells assessed as reduction in IMP1 expression at 40 uM measured after 24 hrs by Western blot analysis
[10] = target: T2, Protein lin-28 homolog A/B (Homo sapiens); experiment: Inhibition of Lin28a/Lin28b in human paclitaxel-resistant JAR cells assessed as reduction in MDR1 expression at 40 uM measured after 30 hrs by Western blot analysis
Protein lin-28 homolog A = target: T3, Protein lin-28 homolog A (Homo sapiens, UniProt Q9H9Z2); experiment: Inhibition of Cy5-preE-let-7g binding to recombinant human N-terminal His6-tagged Lin28a expressed in Escherichia coli Rosetta2 (DE3) pLysS measured after 30 to 60 mins by electrophoretic mobility shift assay
T3 sequence (Q9H9Z2 whole entry): T1 sequence (whole entry)

inhibition [1]: 14%
Activity [2]: Active
Activity [3]: Active
inhibition [4]: inactive
inhibition [5]: inactive
inhibition [6]: inactive
inhibition [7]: inactive
Compound: COc1cccc(Nc2[nH]c3c(Cl)ccc(Cl)c3c(=O)c2C(N)=O)c1

inhibition [1]: 40%
Compound: NC(=O)c1c(Nc2ccc(F)cc2)[nH]c2c(Cl)ccc(Cl)c2c1=O

inhibition [9]: Active
inhibition [10]: Active
Compound: CC1(C)Oc2cc(N3CCN(C(=O)OCc4ccccc4)CC3)c([N+](=O)[O-])cc2-c2c1cnn2-c1ccc(C(=O)O)cc1
inhibition [8]: Active

IC50 (Protein lin-28 homolog A): 11 µM
Compound: NC(=O)c1c(Nc2ccc(Cl)cc2Cl)[nH]c2c(Cl)c(Cl)ccc2c1=O
